Measurements as given in PubChem BioAssay AID504382 (The Scripps Research Institute Molecular Screening Center, 2011).
The campaign covered roughly 2,500 compounds. About 460 (18%) were called active. Only a sample is shown. Unmarked numbers belong to inactive results.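 Rule for the calls: active = mean activation above a cutoff of low control average plus 3 SD from the earlier screen (cut at about 12% in these data); inactive = the rest.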

Assay: IANBD-channel fluorescence artefacts in buffer – biochemical, artefact control for cardiac RTF calcium sensitizer project, confirmation (AID 504382)
Details: IANBD fluorescence interference counterscreen, EC20 Ca2+, at 7.2 µM, hits give high values, scaled: EC20 calcium 0, EC100 calcium 100
Summary of the method: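 Medium: MOPS/KCl/MgCl2/EGTA/NTA/DTT buffer, pH 7.2 | Reagent: EC20 calcium, 0.472 mM | Compound dosing: 7.2 µM single dose | Times: 15 min compound exposure at 25 °C | Signal: Fluorescence, 480/540 nm | Measure: Interference relative to controls | Repeats: Triplicate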
Work on `COc1ccc(-c2cc(C(F)(F)F)nc(S(=O)(=O)CCCC(=O)Nc3cc(C)on3)n2)cc1OC` yielded a fluorescence artifact activation of 3.3%. In the case of `COc1ccc(/C=C/c2nc3sc4c(c3c(=O)o2)CCC4)cc1`, the fluorescence artifact activation is reported as 121% (active). In the case of `Cc1cc(C)cc(C(=O)NC(CC(N)=O)c2ccc(N3CCCCCC3)c([N+](=O)[O-])c2)c1` (centres undefined), the fluorescence artifact activation is reported as 0.1%. With `COc1cc(/C=C2\CCC(C)C3=C(c4cc(OC)c(OC)c(OC)c4)C(C#N)=C(N)OC32)cc(OC)c1OC` (centres undefined) the fluorescence artifact activation was 14.5% (active). `O=[N+]([O-])c1ccc(N/N=C/c2ccc(OCc3cccc4ccccc34)cc2)nc1` showed a fluorescence artifact activation of -0.02%. Molecule `COc1ccc2nc(C)c3cc(C)oc3c2c1` has a fluorescence artifact activation of 8.29%. `CCC(CO)[n+]1c(C)cc(/C=C2\Sc3ccccc3N2Cc2ccccc2)cc1C` (centres undefined) showed a fluorescence artifact activation of 0.01%. In the case of `CCN(CC)c1ccc(/C=N/OCC(=O)Nc2cccc(C)c2)cc1`, the fluorescence artifact activation is reported as 0.61%. `CCc1ccc(/C=N/n2c(C)cc(C)c(C#N)c2=O)cc1` showed a fluorescence artifact activation of 0.12%. With `C[n+]1ccc(/C=C/c2c[nH]c3ccc(F)cc23)cc1` the fluorescence artifact activation was 0.16%. For `CC(=O)Nc1cccc(C(=O)/C=C/c2ccc(N(C)C)cc2)c1`, the fluorescence artifact activation was 6.61%. `CC1(C)CC(=O)c2sc(NC(=O)Cc3cccs3)nc2C1` gave a fluorescence artifact activation of 0.43%. With `CCOC(=O)/C(=C/C1=CC(=C/N(C)C)/C(=O)O1)C(C)=O` the fluorescence artifact activation was 22.1% (active). In the case of `O=C(O)CN1C(=O)c2cccc3c(Br)ccc1c23`, the fluorescence artifact activation is reported as 53.6% (active). For `O=C(NCc1ccco1)c1cccc2c1C(=O)c1ccc(N3CCC(Cc4ccccc4)CC3)cc1S2(=O)=O`, the fluorescence artifact activation was 24.3% (active). With `Cc1cc(N/C=C\c2nnnn2-c2ccc(F)cc2)no1` the fluorescence artifact activation was 233% (active). Molecule `COc1cccc(/C=C(/C#N)c2nc3ccccc3[nH]2)c1OC(C)C(=O)O` (centres undefined) has a fluorescence artifact activation of 0.54%. With `Cc1cc(S(=O)(=O)N2CCCC(C(=O)Nc3ccc(C(=O)O)cc3)C2)ccc1Cl` (centres undefined) the fluorescence artifact activation was 1.39%. `COc1cccc(OC)c1C(=O)NNC(=O)c1ccccc1-n1cccc1` gave a fluorescence artifact activation of -0.01%. Molecule `COc1ccccc1C(=O)NNC(=O)CCCN1C(=O)/C(=C/c2cccs2)SC1=S` has a fluorescence artifact activation of -0.02%. `CCN1CCN(c2c(/C=C3\SC(=S)N(Cc4ccco4)C3=O)c(C)c(C#N)c(=O)n2C)CC1` gave a fluorescence artifact activation of 0.03%. With `COc1ccccc1/C=C/C=C1\Oc2c(ccc(O)c2CN(C)C)C1=O` the fluorescence artifact activation was 5.64%. For `COc1cc([N+](=O)[O-])ccc1N/C=C/C(=O)c1cccs1`, the fluorescence artifact activation was 0.6%. `O=C(NCCNC(=O)c1cccs1)c1ccco1` showed a fluorescence artifact activation of 10.5%. For `CCOc1nc(OCC)c2[nH]c(C(=O)O)c(Br)c2n1`, the fluorescence artifact activation was 0.34%. With `CC(C)Oc1ccc(/C(O)=C2/C(=O)C(=O)N(CCN3CCNCC3)C2c2cccc([N+](=O)[O-])c2)cc1` (centres undefined) the fluorescence artifact activation was 1.8%. With `Cc1sc2nc(COC(=O)c3cccc(S(=O)(=O)N(C)c4ccccc4)c3)[nH]c(=O)c2c1C` the fluorescence artifact activation was 0.1%. `Cc1cc(S(=O)(=O)Nc2c(C)nn(C)c2C)c(Cl)cc1Cl` showed a fluorescence artifact activation of 0.08%. For `COc1cccc(C(=O)Nc2cc(C(=O)NCc3ccc(C)cc3)ccc2N2CCC3(CC2)CC(c2cccc(Br)c2)=NO3)c1`, the fluorescence artifact activation was -0.03%. `CC(C)NC(=O)/C(C#N)=C/c1ccc(N(C)C)o1` showed a fluorescence artifact activation of 0.18%. Work on `CC1=CC=CN2CC(O)CN=C12` (centres undefined) yielded a fluorescence artifact activation of 3.77%. Work on `CCCCOc1ccc(C2OC34CCCCC3C(C#N)(C#N)C2(C#N)C(=N)O4)cc1` (centres undefined) yielded a fluorescence artifact activation of 0.1%. `O=C(N1CCOCC1)N1CCN(c2ccc(F)cc2)CC1` gave a fluorescence artifact activation of 0.02%. With `COc1ccc(N(C(=O)c2ccc(C)cc2)S(=O)(=O)c2cccs2)cc1` the fluorescence artifact activation was 54.9% (active). Molecule `Cc1c(C(=O)NCc2ccc3c(c2)cc(C)n3C)cccc1[N+](=O)[O-]` has a fluorescence artifact activation of 0.13%. Molecule `Cc1cc(=O)oc(C)c1C(=O)Nc1ccc2ncccc2c1` has a fluorescence artifact activation of 0.24%. With `C=CCNC(=S)N(CC=C)C1CCS(=O)(=O)C1` (centres undefined) the fluorescence artifact activation was 0.07%. Molecule `O=C(NN=Cc1c(O)ccc2ccccc12)c1ccncc1` has a fluorescence artifact activation of -0.04%. With `CN(C)c1ccc(C2C=C(c3ccc(Cl)cc3OC(F)F)Nc3ncnn32)cc1` (centres undefined) the fluorescence artifact activation was 28.8% (active). With `CN(Cc1ccccc1)C(=O)c1cccc(N2C(=O)NC3CC2(C)Oc2ccccc23)c1` (centres undefined) the fluorescence artifact activation was 14.2% (active). For `CCOC(=O)N1CCC(NC(=O)c2cccs2)CC1`, the fluorescence artifact activation was -0.01%. `NC(=S)Nc1c(Cl)cccc1Cl` showed a fluorescence artifact activation of -0.03%. `CN(C)c1ccc(/C=C2\CCC/C(=C\c3ccccc3)C2=O)cc1` showed a fluorescence artifact activation of 0.02%. With `Cc1ccc(N=Cc2sc(O)c3ccccc23)c(C)c1` the fluorescence artifact activation was 0.06%.
